Laboratory results from ChEMBL document CHEMBL4184128, “Design, synthesis and biological evaluation of (E)-3,4-dihydroxystyryl 4-acylaminophenethyl sulfone, sulfoxide derivatives as dual inhibitors of HIV-1 CCR5 and integrase” (Bioorg Med Chem, 2017).

Experiments:
[1] = Cytotoxicity against human TZM-bl cells assessed as reduction in cell viability after 2 days by CCK-8 assay; assay type: cell-based
Outline: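 TZM-bl cells seeded at 1×10^5 cells/mL and exposed to compound at 1000, 200, 40, 8 and 1.6µM, dissolved in DMSO cell freezing medium. Cells kept at 37°C, 5% CO2, in triplicate wells, with a medium-only control. After 2 days, CCK-8 was added for 3–4 h and A450 was read. Survival % = A450 treated/control ×100. CC50 is the concentration giving 50% cytotoxicity.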

[2] = biological target: C-C chemokine receptor type 5 (Homo sapiens) (UniProt P51681); assay: Inhibition of CCR5 in human TZM-bl cells infected with HIV1 Bal R5 assessed as antiviral activity by measuring reduction in viral infection at 50 uM pre-incubated with cells followed by viral infection measured after 3 days by luciferase reporter gene assay; assay type: functional, cell-based
Chain of C-C chemokine receptor type 5 (Homo sapiens) (P51681 whole entry, looked up): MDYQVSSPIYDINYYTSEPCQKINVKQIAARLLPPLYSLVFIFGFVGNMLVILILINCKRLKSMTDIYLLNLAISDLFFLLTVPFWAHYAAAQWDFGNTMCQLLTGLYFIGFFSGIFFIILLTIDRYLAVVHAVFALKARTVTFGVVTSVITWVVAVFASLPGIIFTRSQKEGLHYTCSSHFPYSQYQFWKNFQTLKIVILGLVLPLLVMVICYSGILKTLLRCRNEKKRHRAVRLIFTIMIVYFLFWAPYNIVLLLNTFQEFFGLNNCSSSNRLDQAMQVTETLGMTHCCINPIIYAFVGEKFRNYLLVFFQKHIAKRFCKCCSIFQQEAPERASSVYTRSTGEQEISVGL
Outline: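 TZM-bl cells were plated, and medium was replaced after 12 h with compound at 50μM in duplicate wells. HIV-1 Bal (R5) at 200TCID50 was added with DEAE at 10μg/mL final. Plates were incubated 3 days at 37°C, 5% CO2. Luciferase substrate in lysis buffer reacted 2 min at room temperature, protected from light. Inhibition % was taken as the decrease in signal relative to virus control, as the mean of two wells.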

[3] = biological target: Human immunodeficiency virus type 1 integrase (Human immunodeficiency virus 1, UniProt Q7ZJM1); assay: Binding affinity to HIV1 integrase by surface plasma resonance method
Chain of Human immunodeficiency virus type 1 integrase (Q7ZJM1 whole entry): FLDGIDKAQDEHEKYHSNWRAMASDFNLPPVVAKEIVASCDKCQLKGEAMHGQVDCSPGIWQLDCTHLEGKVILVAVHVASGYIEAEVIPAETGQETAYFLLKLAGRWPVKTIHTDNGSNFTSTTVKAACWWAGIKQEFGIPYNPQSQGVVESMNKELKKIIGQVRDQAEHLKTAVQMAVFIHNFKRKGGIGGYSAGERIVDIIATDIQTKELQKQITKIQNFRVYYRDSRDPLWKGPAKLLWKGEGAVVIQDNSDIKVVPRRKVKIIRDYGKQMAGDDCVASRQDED
Outline: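 IN protein amine-coupled to a CM5 sensor chip (~10000RU) on a Biacore T200. Runs at 25°C in PBST running buffer, flow 30μL/min. Compounds were injected at graded concentrations (200μM, 100μM, 50μM, 25μM, 12.5μM, etc.). Sensorgrams were solvent-corrected and reference flow cell subtracted. KD came from a 1:1 kinetic binding fit.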

SMILES	CC50 at 48 h [1]	inhibition [2]	Kd [3]
COc1ccc(C(=O)Nc2ccc(CCS(=O)(=O)/C=C/c3ccc(O)c(O)c3)cc2)cc1	> 1000 µM	< 20%	
CC(=O)Oc1ccc(/C=C/S(=O)(=O)CCc2ccc(NC(=O)c3ccc([N+](=O)[O-])cc3)cc2)cc1OC(C)=O	160 µM	52.2%	
CC(=O)Oc1ccc(/C=C/S(=O)(=O)CCc2ccc(NC(=O)c3ccc(C)cc3)cc2)cc1OC(C)=O	177 µM	< 20%	
O=C(Nc1ccc(CCS(=O)(=O)/C=C/c2ccc(O)c(O)c2)cc1)c1ccc(F)cc1	> 1000 µM	< 20%	
CC(=O)Oc1ccc(/C=C/S(=O)(=O)CCc2ccc(NC(=O)Cc3cccs3)cc2)cc1OC(C)=O	161 µM	23%	
O=C(Nc1ccc(CCS(=O)(=O)/C=C/c2ccc(O)c(O)c2)cc1)C12CC3CC(CC(C3)C1)C2	786 µM	21.6%	
O=C(Nc1ccc(CC[S+]([O-])/C=C/c2ccc(O)c(O)c2)cc1)C12CC3CC(CC(C3)C1)C2 (centres undefined)		64.7%	
CC(=O)Oc1ccc(/C=C/S(=O)(=O)CCc2ccc(NC(=O)c3ccc(F)cc3)cc2)cc1OC(C)=O	162 µM	26.2%	
O=C(Nc1ccc(CCS(=O)(=O)/C=C/c2ccc(O)c(O)c2)cc1)c1ccccc1	238 µM	< 20%	160 µM
CC(=O)Oc1ccc(/C=C/S(=O)(=O)CCc2ccc(NC(=O)C34CC5CC(CC(C5)C3)C4)cc2)cc1OC(C)=O	182 µM	23.7%	
COc1ccc(C(=O)Nc2ccc(CC[S+]([O-])/C=C/c3ccc(O)c(O)c3)cc2)cc1 (centres undefined)		34.1%	
COc1ccc(C(=O)Nc2ccc(CCS(=O)(=O)/C=C/c3ccc(OC(C)=O)c(OC(C)=O)c3)cc2)cc1	858 µM	< 20%	
O=C(Nc1ccc(CC[S+]([O-])/C=C/c2ccc(O)c(O)c2)cc1)C1CCCCC1 (centres undefined)		52.7%	
O=C(Cc1cccs1)Nc1ccc(CCS(=O)(=O)/C=C/c2ccc(O)c(O)c2)cc1	569 µM	< 20%	
O=C(Nc1ccc(CC[S+]([O-])/C=C/c2ccc(O)c(O)c2)cc1)c1ccccc1 (centres undefined)	157 µM	68.4%	142 µM
Cc1nnc(C(C)C)n1[C@@H]1C[C@H]2CC[C@@H](C1)N2CC[C@H](NC(=O)C1CCC(F)(F)CC1)c1ccccc1 [MARAVIROC]	> 1000 µM		
O=C(Nc1ccc(CCS(=O)(=O)/C=C/c2ccc(O)c(O)c2)cc1)c1cc(F)cc(F)c1	414 µM	33%	
O=C(Nc1ccc(CCS(=O)(=O)/C=C/c2ccc(O)c(O)c2)cc1)C1CCCCC1	638 µM	45.9%	115 µM
O=C(Nc1ccc(CC[S+]([O-])/C=C/c2ccc(O)c(O)c2)cc1)c1cc(F)cc(F)c1 (centres undefined)		41.8%	
Cc1ccc(C(=O)Nc2ccc(CCS(=O)(=O)/C=C/c3ccc(O)c(O)c3)cc2)cc1	168 µM	< 20%	
O=C(Nc1ccc(CCS(=O)(=O)/C=C/c2ccc(O)c(O)c2)cc1)c1ccc([N+](=O)[O-])cc1	483 µM	23.4%	
CC(=O)Oc1ccc(/C=C/S(=O)(=O)CCc2ccc(NC(=O)C3CCCCC3)cc2)cc1OC(C)=O	169 µM	< 20%	
CC(=O)Oc1ccc(/C=C/S(=O)(=O)CCc2ccc(NC(=O)c3ccccc3)cc2)cc1OC(C)=O	108 µM	< 20%	207 µM
CC(=O)Oc1ccc(/C=C/S(=O)(=O)CCc2ccc(NC(=O)c3cc(F)cc(F)c3)cc2)cc1OC(C)=O	225 µM	< 20%	
O=C(Nc1ccc(CC[S+]([O-])/C=C/c2ccc(O)c(O)c2)cc1)c1ccc(F)cc1 (centres undefined)	127 µM	64.6%	
